According to ChEMBL document CHEMBL5321236, “Fluoro-labelled sp2-iminoglycolipids with immunomodulatory properties” (Eur J Med Chem, 2023):
Activity calls are given as the source filed them. The rule behind the calls is not given here.

What was measured:
SW1573 [1] = assay: Induction of apoptosis in human SW1573 cells assessed as membrane blebbing at 20 uM measured upto 15 hrs by microscopy based analysis; type: functional, cell-based
Procedure, shortened: (§1)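 HeLa and SW1573 seeded at 100,000 cells/dish. After 24 h, medium switched to phenol-red-free RPMI 1640 and 20 μM added. Label-free holotomographic 3D live imaging of a 236 × 236 μm field, 10–20 cells initially, every 3 min for 15 h. Average dry mass density measured per cell at each cycle; morphology scored against untreated cells.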

SW1573 [2] = assay: Inhibition of colony formation in human SW1573 cells assessed as reduction in number of colonies at one third of GI50 concentration measured after 7 days by crystal violet staining based analysis; type: functional, cell-based; settings: time 7.0 day
Procedure, shortened: (§2)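 HeLa and SW1573 seeded at 400 cells/well, dosed next day at GI50/3 and GI50 for the given line. Exposed seven days, fixed in methanol, stained with 0.5% w/v crystal violet. Colonies counted by automatic image segmentation.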

WiDr = assay: Growth inhibition of human WiDr cells measured after 48 hrs by SRB colorimetric assay; type: functional
Procedure, shortened: (§3)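 NCI-based protocol with sulforhodamine B read-out. Seeded 2500 (A549, HBL-100, HeLa, SW1573), 5000 (T-47D, WiDr, SW1573/P-gp) or 7000 (BJ-hTERT) cells/well. Exposed 48 h to serial decimal dilutions, 0.001–100 μM, from 40 mM DMSO stock. GI50 by NCI formulas; mean of three or more experiments ± SD.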

HeLa [3] = assay: Induction of morphological changes in human HeLa cells assessed as formation of apoptotic bodies at 20 uM measured after 5 hrs by microscopy based analysis; type: functional, cell-based; procedure, shortened: as §1
HeLa [4] = assay: Induction of morphological changes in human HeLa cells assessed as increase in average dry mass density at 20 uM measured after 15 hrs by imaging based analysis; type: functional, cell-based; procedure, shortened: as §1
SW1573 [5] = assay: Induction of morphological changes in human SW1573 cells assessed as formation of apoptotic bodies at 20 uM measured after 5 hrs by microscopy based analysis; type: functional, cell-based; procedure, shortened: as §1
HeLa [6] = assay: Induction of apoptosis in human HeLa cells assessed as membrane blebbing at 20 uM measured upto 15 hrs by microscopy based analysis; type: functional, cell-based; procedure, shortened: as §1
[7] = Resistance factor, ratio of GI50 for growth inhibition of human SW1573 cells overexpressing P-glycoprotein measured after 48 hrs in absence of verapamil to GI50 for growth inhibition of human SW1573 cells measured after 48 hrs in absence of verapamil; type: functional
Procedure, shortened: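 Resistance factor: GI50 in P-gp-overexpressing SW1573 divided by GI50 in parental SW1573, each from 48 h SRB growth-inhibition assay without verapamil. Values are means of three or more independent experiments.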

BV-2 = assay: Cytotoxicity against mouse BV-2 cells at 10 uM measured after 24 hr by crystal violet staining based analysis; type: toxicity, cell-based; settings: bv-2, 24 h
Procedure, shortened: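 Bv.2 cells grown to 70% confluence, exposed 24 h in serum-free medium to 0.1, 1.0, 10 and 25 μM. Fixed with 1% glutaraldehyde, stained with 0.1% crystal violet, dye released in 10% acetic acid, absorbance 590 nm. Mean ± SEM, n ≥ 3 independent experiments.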

SW1573 [8] = assay: Growth inhibition of human SW1573 cells measured after 48 hrs in presence of verapamil by SRB colorimetric assay; type: functional
Procedure, shortened: as §3, with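 “read-out. Cells grown in RPMI 1640 with 5% FBS and 1 mM glutamine at 37 °C, 5% CO₂.” for “read-out.”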

HeLa [9] = assay: Growth inhibition of human HeLa cells measured after 48 hrs by SRB colorimetric assay; type: functional; procedure, shortened: as §3
[10] = biological target: Mitogen-activated protein kinase 14 (Mus musculus) (UniProt P47811); assay: Inhibition of LPS-stimulated p38 alpha phosphorylation in mouse BV-2 cells at 10 uM measured after 15 to 90 mins by Western blot analysis; type: cell-based; settings: time 15-90 min
Procedure, shortened: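 Bv.2 cells exposed with or without LPS for 15–90 min. Protein extracts run on SDS-PAGE, blotted to PVDF, probed with anti-phospho-p38α MAPK and anti-total p38α MAPK (1:1000), ECL detection. Quantified by densitometry, mean ± SEM, n = 3.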

SW1573 [11] = assay: Growth inhibition of human SW1573 cells overexpressing P-glycoprotein measured after 48 hrs in presence of verapamil by SRB colorimetric assay; type: functional
Procedure, shortened: as §3, with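 “read-out. Cells grown in RPMI 1640 with 5% FBS and 1 mM glutamine at 37 °C, 5% CO₂.” for “read-out.”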

[12] = Resistance factor, ratio of GI50 for growth inhibition of human SW1573 cells overexpressing P-glycoprotein measured after 48 hrs in presence of verapamil to GI50 for growth inhibition of human SW1573 cells measured after 48 hrs in presence of verapamil; type: functional
Procedure, shortened: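 SW1573 parental and P-gp-overexpressing cells given 48 h exposure to serial dilutions (0.001–100 μM) in medium containing verapamil at a final 10 μM as P-gp transport inhibitor. SRB read-out, GI50 by NCI formulas. Resistance factor taken as GI50 in SW1573/P-gp divided by GI50 in SW1573.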

HeLa [13] = assay: Inhibition of colony formation in human HeLa cells assessed as reduction in number of colonies at one third of GI50 concentration measured after 7 days by crystal violet staining based analysis; type: functional, cell-based; settings: time 7.0 day; procedure, shortened: as §2

Sequence of Mitogen-activated protein kinase 14 (Mus musculus) (P47811 whole entry): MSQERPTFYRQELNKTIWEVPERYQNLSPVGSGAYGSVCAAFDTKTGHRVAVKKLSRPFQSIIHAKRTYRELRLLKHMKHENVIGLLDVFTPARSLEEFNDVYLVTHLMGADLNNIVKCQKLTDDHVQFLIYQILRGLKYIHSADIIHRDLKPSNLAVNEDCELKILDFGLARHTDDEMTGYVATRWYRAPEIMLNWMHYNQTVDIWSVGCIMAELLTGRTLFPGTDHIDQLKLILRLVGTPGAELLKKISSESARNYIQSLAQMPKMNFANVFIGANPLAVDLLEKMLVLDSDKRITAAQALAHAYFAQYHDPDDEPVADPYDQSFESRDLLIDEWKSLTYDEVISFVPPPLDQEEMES

For `CCCCCCCCCCCCS(=O)(=O)[C@@H]1[C@H](F)[C@@H](O)[C@H](O)[C@H]2COC(=O)N21`, the Activity (SW1573 [1]) was “inactive”, the inhibition (SW1573 [2]) was “Active” and the GI50 (WiDr) was 20 µM. The Activity (HeLa [3]) was “Active”, the Activity (HeLa [4]) was “Active” and the Activity (SW1573 [5]) was “Active”. The Activity (HeLa [6]) was “Active”, the RatioGI50 [7] was 1.6 and the Activity (BV-2) was “Non-Toxic”. The GI50 (SW1573 [8]) was 15 µM, the GI50 (HeLa [9]) was 4.5 µM and the inhibition [10] was “inactive”. For the same compound, the GI50 (SW1573 [11]) was 11 µM, the RatioGI50 [12] was 0.7 and the inhibition (HeLa [13]) was “Active”.
